Fibroblast inh: antiproliferative effect on LL 47 fibroblasts – human, LL 47 cells, CellTiter-Glo luminescence, primary screen | LL 47 human lung fibroblast viability, ATP luminescence; active compounds read low | viability, % at 10 µM | hit rate 1.1% among 85,000 | AID 719, 2007;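 active = viability at or below 50% in the single dose screen; inactive = viability above 50%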;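 also: compound exposure lasted 72 h before the ATP readout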
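Material: human LL 47 lung fibroblast cells; quantity: 1,150 cells/well; medium: IMEM plus 15% FBS; doses: 0.1% DMSO in all compound wells; timing: overnight attachment after seeding, then 72 h compound exposure at 37 °C; detection: CellTiter-Glo luminescence; measure: % viability of median cell-only signal; controls: cell-only wells, no compound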
H69AR inhibit: proliferation blockers of H69AR lung cancer cells, primary screen, cell-based, human, 86K library; H69AR lung tumor viability, ATP luminescence, 72 h; active compounds read low; AID 598, 2007; viability, % at 10 µM; hit rate 6% among 85,000;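 active = viability at or below 40%; inactive = viability above 40%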;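 also: multidrug resistant small cell line overexpressing MRP-1 efflux transporter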
HCT116 bCat-KO: primary screen for growth suppressors in beta-catenin knockout HCT116 cells (colon tumor, human); HCT116 beta-catenin knockout viability, CellTiter-Glo, 60 h; active compounds read low; viability, % at 10 µM; hit rate 1.5% among 140,000;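 active = viability at or under a set limit, the compound median less 4 SD, cut at about 6% in these data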
HCT116 PTEN-null: growth suppression of PTEN-null HCT116, primary screen, cell-based, CellTiter-Glo. HCT116 PTEN-null viability, 60 h; active compounds read low. viability, % at 10 µM. hit rate 1.2% among 140,000. AID 827, 2007;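 active = viability at or below a set limit, 4 SD under the median of all tested compounds, cut at about 3.7% in these data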;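 also: PTEN knockout HCT116 line with beta catenin targeted HCT116 as companion control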
HUVEC inhibit: inhibitors of HUVEC proliferation, primary screen, cell-based, 384-well. CellTiter-Glo luminescence, 72 h; active compounds read low. hit rate 1.1% among 86,000. viability, % at 10 µM (by protocol). AID 648, 2007;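 active = viability at or below 30%; inactive = viability above 30%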
Numbers stand for hits; 0 = inactive; - = not tested or not shown. Shown is part of a subset that was picked to be rich in hits.

SMILES | Fibroblast inh | H69AR inhibit | HCT116 bCat-KO | HCT116 PTEN-null | HUVEC inhibit
CCOC(=O)C1CCN(C(=O)Nc2ccc3nc(-c4ccco4)c(-c4ccco4)nc3c2)CC1 | 0 | 37.9 | 0 | 0 | 0
COC(=O)c1ccc(NC(=O)CSc2nnc(CNc3ccc(F)cc3)n2C)cc1 | 0 | 0 | 0 | 0 | 0
COc1ccc(CCNC(=O)CSc2nc3ccccc3o2)cc1 | 0 | 0 | 0 | 0 | 0
COc1ccc(/C=C/C(=O)Nc2ccccc2C(F)(F)F)cc1 | - | - | 0 | 0 | -
CCc1nc(SCC(=O)Nc2ccc3c(c2)OCCO3)c2oc3ccccc3c2n1 | 0 | 0.9 | 0 | 0 | 20
Cc1c(C(=O)Nc2cnccn2)oc2ccccc12 | 0 | 38 | 0 | 0 | 0
Cc1ccccc1S(=O)(=O)Cc1ccc(C(=O)N2CCN(c3ncccn3)CC2)o1 | 0 | 0 | 0 | 0 | 0
CC(=O)Nc1cccc(C(=O)/C=C/c2ccc(Br)cc2)c1 | - | - | 1.5 | 1.3 | -
CCOCCCNC(=O)C1CCN(c2cc(C)nc3c(-c4ccc(OC)c(OC)c4)c(C)nn23)CC1 | 0 | 33 | 0 | 0 | 0
CCNc1nc(NC(C)(C)C)nc(N(C#N)CC)n1 | 0 | 33 | 0 | 0 | 0
Cc1ccc(Cl)c(NC(=O)COC(=O)c2ccccc2C(=O)c2ccc(Cl)c([N+](=O)[O-])c2)c1Cl | - | - | 2.1 | 2.0 | -
Clc1ccc(-n2ncc3c(NCC4CCCO4)ncnc32)cc1 (configuration not stated) | 0 | 19.5 | 0 | 0 | 0
C1=CC2CC1CC2CNCc1ccco1 (configuration not stated) | 0 | 0 | 0 | 0 | 0
CCc1cc2c(=O)[nH]c(-c3ccccn3)nc2s1 | - | - | 2.5 | 2.3 | -
CCn1c(/N=C/c2ccccc2NS(=O)(=O)c2ccc(C)cc2)nc2ccccc21 | - | - | 0 | 0 | -
Oc1ccc(N=Nc2c(O)ccc3ccccc23)cc1 | - | - | 0 | 0 | -
O=S(=O)(c1ccc(Cl)cc1)n1nnc2ccccc21 | 0 | 0 | 0 | 0 | 0
Cc1cc(NCCN2CCOCC2)n2nc(C)c(-c3ccc(Cl)cc3)c2n1 | 0 | 12.0 | 0 | 0 | 0
C=CCOC(=O)C1=C(C)NC(SCC(=O)Nc2ccc(C)c(Cl)c2)=C(C#N)C1c1ccco1 (configuration not stated) | 16.9 | 7.0 | 4.2 | 0 | 0
O=C(/C=C/c1ccccc1Cl)c1ccccc(=O)c1O | - | - | 1.3 | 2.1 | -
Cc1ccnc(NC(=O)c2ccccc2NC(=O)C(C)(C)C)c1 | - | 19.7 | 0 | 0 | 0
CCN(CC)c1nc(C#N)cc(-c2ccc(OC)cc2)n1 | 0 | 32 | 0 | 0 | 0
O=C(COC(=O)COc1cccc(Br)c1)Nc1c(Cl)cccc1Cl | - | - | 0 | 0 | -
O=C(C#Cc1ccccc1)c1ccc([N+](=O)[O-])cc1 | 20 | 1.1 | 0 | 0 | 0
Cc1c(C(=O)Nc2ccc(Cl)cn2)oc2ccccc12 | 0 | 0 | 0 | 0 | 0
SMILES | Fibroblast inh | H69AR inhibit | HCT116 bCat-KO | HCT116 PTEN-null | HUVEC inhibit
CCOC(=O)CSC1=NC(=O)/C(=C/c2ccc(OC)cc2)S1 | - | - | 0 | 0 | -
COc1c(Cl)cc(Cl)cc1/C=C/C(=O)c1ccc(NC(=O)c2cccs2)cc1 | - | - | 2.6 | 1.8 | -
CCOC(=O)CNC(=O)c1ccccc1 | 0 | 0 | 0 | 0 | 0
Cc1ccc(NC(=O)COC(=O)C2CC2C)c(S(=O)(=O)N2CCCCC2)c1 (configuration not stated) | 0 | 0 | 0 | 0 | 0
CCOc1cc(/C=C2\CCC/C(=C\c3cc(Cl)c(O)c(OCC)c3)C2=O)cc(Cl)c1O | - | - | 2.0 | 1.7 | -
COc1ccc(C(=O)NCC(=O)NCC(=O)OCC(=O)C(C)(C)C)cc1 | - | - | 0 | 0 | -
CCC(C)C(NC(=O)C(C)NC(=O)CNC(=O)CNC(=O)OCc1ccccc1)C(=O)OC (configuration not stated) | 0 | 0 | 0 | 0 | 0
COc1cc(C(=O)O/N=C2/C=C(C)C(=O)C=C2C)cc(OC)c1OC | - | - | 3.6 | 0 | -
Cc1cc(C)cc(NC(=O)CSCc2nc3c(nnn3Cc3ccc(F)cc3)c(=O)[nH]2)c1 | 0 | 0 | - | - | 0
CCCc1nc2ccccc2c(C(=O)OCC(=O)Nc2ccc(S(=O)(=O)N3CCOCC3)cc2)c1CC | 0 | 5.8 | 0 | 0 | 0
CCOC(=O)c1ccc(NC(=O)CCc2nc(-c3ccccc3Cl)no2)cc1 | 0 | 29 | 0 | 0 | 0
O=C(CCCc1nc(-c2ccccc2Cl)no1)NCc1cccnc1 | 0 | 39 | 0 | 0 | 0
N=c1c(-c2nc3ccccc3[nH]2)cc(C(=O)c2ccco2)nn1-c1ccccc1 | - | - | 0 | 0 | -
CN(C)c1ccc(/C=C/C(=O)c2ccccc2)cc1[N+](=O)[O-] | - | - | 1.8 | 1.4 | -
O=C1[C@H]2[C@@H](C(=O)N1c1cccc3ccccc13)C1(C(=O)c3ccccc3C1=O)N1CCC[C@@H]21 | 0 | 0 | 0 | 0 | 0
Cc1cccc(S(=O)(=O)c2c(N)n(/N=C/c3ccco3)c3nc4ccccc4nc23)c1 | 0 | 0 | 0 | 0 | 0
CCOc1ccc2nc(-c3ccccc3)[nH]c2c1 | 0 | 24.0 | 0 | 0 | 0
CN1CCN(C(=S)NCCc2ccccc2)CC1 | - | - | 0 | 0 | -
CC(/C=C/c1ccc2c(c1)OCO2)=N/NC(=O)c1ccc(C)nc1 | - | - | 0 | 0 | -
COc1cccc(CNCCc2c[nH]c3ccccc23)c1OCc1ccccc1 | - | - | 5.1 | 0 | -
COc1ccc(-c2c(C)nn(-c3ccccc3)c2N)cc1OC | 0 | 0 | 0 | 0 | 0
CN1Cc2cc(C(=O)c3cc(Cl)cc(CSc4ncccn4)c3O)cnc2NC1=O | 0 | 24.9 | 0 | 0 | 0
COc1ccc(-c2cc(C#N)nc(N3CCN(C)CC3)n2)cc1 | - | - | 0 | 0 | -
COc1ccc2cc3cc(C(=O)Nc4ccc5c(c4)OCCO5)oc3nc2c1 | 0 | 39.7 | 0 | 0 | 26.2
COc1cccc(-c2cc(C(=O)N3CCN(c4ncccn4)CC3)c3ccccc3n2)c1 | 0 | 19 | 0 | 0 | 0
SMILES | Fibroblast inh | H69AR inhibit | HCT116 bCat-KO | HCT116 PTEN-null | HUVEC inhibit
COc1cccc(-c2nn(-c3ccccc3)cc2C(=O)Nc2nccs2)c1 | 0 | 36 | 0 | 0 | 0
COc1ccc(CNC(=O)CN(C2CCCCC2)S(C)(=O)=O)cc1 | - | - | 0 | 0 | -
CCC(CC)C(=O)Nc1cc(C)c2c(=O)oc3ccccc3c2n1 | 0 | 0 | 0 | 0 | 0
CCCCNC(=O)c1ccc2c(c1)ncn2C1CCCC1 | 0 | 32.7 | 0 | 0 | 0
Cc1ccccc1S(=O)(=O)Cc1ccc(C(=O)N2CCN(c3ccc(F)cc3)CC2)o1 | 0 | 34 | 0 | 0 | 0
CCOC(=O)c1ccc(NC(=O)COC(=O)Cc2csc(-c3ccccc3)n2)cc1 | - | - | 0 | 0 | -
Cc1ccc(C(=O)c2coc3cc([N+](=O)[O-])c(O)c([N+](=O)[O-])c23)cc1 | - | - | 0 | 0 | -
Cc1cc(NCCCn2ccnc2)n2ncc(-c3ccccc3)c2n1 | 0 | 27.4 | 0 | 0 | 0

From PubChem
